Reference: ChEMBL document CHEMBL6134764, “Synthesis and biological evaluation of novel D-ring fused steroidal N(2)-substituted-1,2,3-triazoles” (RSC Med Chem, 2025)
Activity calls are given as the source filed them. The calls are words filed in the database; no cut-off is given here.

Assays:
[1] = target: T1, Estrogen receptor (Homo sapiens) (UniProt P03372); assay: Binding affinity to human recombinant ERalpha ligand binding domain extracted from saccharomyces cerevisiae coexpressing yellow fluorescent protein assessed as relative binding affinity at 10 uM incubated for 14 to 16 hrs by fluorimetry based fluorescence microscopic analysis; conditions: time 14-16 hrs
T1 sequence (whole entry): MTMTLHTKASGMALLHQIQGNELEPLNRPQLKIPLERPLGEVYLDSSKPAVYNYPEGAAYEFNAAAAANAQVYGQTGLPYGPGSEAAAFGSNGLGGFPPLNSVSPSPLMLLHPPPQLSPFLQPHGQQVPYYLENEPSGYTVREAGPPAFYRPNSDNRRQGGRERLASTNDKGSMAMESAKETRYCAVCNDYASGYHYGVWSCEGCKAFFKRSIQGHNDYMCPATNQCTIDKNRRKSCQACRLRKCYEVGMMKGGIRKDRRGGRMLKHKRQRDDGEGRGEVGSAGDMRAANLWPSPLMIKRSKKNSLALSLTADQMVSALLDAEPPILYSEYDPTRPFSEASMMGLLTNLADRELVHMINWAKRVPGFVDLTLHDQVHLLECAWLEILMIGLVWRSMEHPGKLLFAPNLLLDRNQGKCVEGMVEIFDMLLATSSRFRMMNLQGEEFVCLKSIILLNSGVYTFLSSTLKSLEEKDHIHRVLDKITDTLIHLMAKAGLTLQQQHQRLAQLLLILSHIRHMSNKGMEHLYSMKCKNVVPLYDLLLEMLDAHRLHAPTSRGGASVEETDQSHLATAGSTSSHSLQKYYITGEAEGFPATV
Outline: (§1)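 S. cerevisiae FY250 carrying receptor LBD–EYFP fusions (human ERα, ERβ, AR; rat GR); raffinose drop-out medium, grown to OD600 ~0.6, fusion induced with 2% galactose. Compounds 10 μM (ER, AR) or 100 μM (GR), 14–16 h, 25 °C, dark; DMSO solvent control. Fluorescence at ex/em 485/538 nm, triplicate; fold change vs DMSO (normalized to 1).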

[2] = target: T2, Androgen receptor (Homo sapiens) (UniProt P10275); assay: Binding affinity to human recombinant androgen receptor ligand binding domain extracted from saccharomyces cerevisiae coexpressing yellow fluorescent protein assessed as relative binding affinity at 10 uM incubated for 14 to 16 hrs by fluorimetry based fluorescence microscopic analysis; conditions: time 14-16 hrs; outline: as §1
T2 sequence (whole entry): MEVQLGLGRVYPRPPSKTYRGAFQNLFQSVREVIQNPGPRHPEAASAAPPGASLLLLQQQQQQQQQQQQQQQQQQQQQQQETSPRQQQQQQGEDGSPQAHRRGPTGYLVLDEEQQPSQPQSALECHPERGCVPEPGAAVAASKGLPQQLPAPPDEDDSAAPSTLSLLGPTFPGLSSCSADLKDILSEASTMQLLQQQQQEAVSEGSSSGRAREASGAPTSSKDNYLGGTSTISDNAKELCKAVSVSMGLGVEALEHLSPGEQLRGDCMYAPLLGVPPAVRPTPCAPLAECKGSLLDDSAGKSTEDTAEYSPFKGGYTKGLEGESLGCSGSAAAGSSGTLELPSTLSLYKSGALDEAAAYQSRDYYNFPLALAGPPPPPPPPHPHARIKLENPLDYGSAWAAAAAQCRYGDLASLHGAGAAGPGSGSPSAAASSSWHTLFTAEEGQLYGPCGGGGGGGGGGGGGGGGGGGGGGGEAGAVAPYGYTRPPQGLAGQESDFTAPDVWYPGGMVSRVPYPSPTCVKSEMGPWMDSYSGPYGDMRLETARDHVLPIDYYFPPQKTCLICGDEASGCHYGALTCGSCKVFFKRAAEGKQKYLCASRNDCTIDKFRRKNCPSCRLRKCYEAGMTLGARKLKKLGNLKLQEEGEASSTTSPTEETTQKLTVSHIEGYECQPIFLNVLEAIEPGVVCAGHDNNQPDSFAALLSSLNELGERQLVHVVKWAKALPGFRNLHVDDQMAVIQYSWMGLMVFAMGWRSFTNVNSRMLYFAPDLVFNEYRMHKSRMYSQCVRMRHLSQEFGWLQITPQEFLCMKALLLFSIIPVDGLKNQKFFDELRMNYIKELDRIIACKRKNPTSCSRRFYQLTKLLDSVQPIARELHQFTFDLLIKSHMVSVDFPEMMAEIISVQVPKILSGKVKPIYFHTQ

[3] = target: T3, Aldo-keto reductase family 1 member C4 (Homo sapiens) (UniProt P17516); assay: Inhibition of N-terminal his-tagged recombinant human AKR1C4 assessed as NADPH consumption using 9,10-phenanthrenequinone as substrate at 33 uM by fluorescence spectroscopic analysis relative to control
T3 sequence (whole entry): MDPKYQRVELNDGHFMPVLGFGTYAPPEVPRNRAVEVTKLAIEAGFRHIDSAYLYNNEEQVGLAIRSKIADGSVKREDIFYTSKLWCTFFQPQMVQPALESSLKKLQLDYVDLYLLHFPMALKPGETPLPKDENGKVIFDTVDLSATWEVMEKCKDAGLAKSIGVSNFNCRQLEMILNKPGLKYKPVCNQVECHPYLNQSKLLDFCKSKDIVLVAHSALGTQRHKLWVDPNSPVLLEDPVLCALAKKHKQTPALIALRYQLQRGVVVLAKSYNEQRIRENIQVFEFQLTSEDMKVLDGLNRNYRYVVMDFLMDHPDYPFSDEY
Outline: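 N-His-tagged human AKR1C4 from E. coli BL21(DE3), purified by Ni-affinity and size exclusion. Enzyme at 160 μg/mL with 17 μM 9,10-phenanthrenequinone and 250 μM NADPH in 100 mM potassium phosphate pH 6.0, 37 °C, duplicate. Compound at 33 μM final. NADPH fluorescence (ex 340/em 460 nm) read every 30 s for 10 min; inhibition from linear slope vs uninhibited enzyme (100%).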

HCT-116 = assay: Cytotoxicity against human HCT-116 cells assessed as reduction in cell viability incubated for 72 hrs by resazurin assay; conditions: HCT-116, 72 h
MCF7 = assay: Cytotoxicity against human MCF7 cells assessed as reduction in cell viability incubated for 72 hrs by resazurin assay; conditions: MCF7, 72 h
[4] = Toxicity in human hTERT-BJ cells assessed as reduction in cell viability at 0.01 to 100 uM incubated for 72 hrs by resazurin assay; type: cell-based; conditions: dose 0.01-100 µM
Outline: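 hTERT-immortalized BJ-5ta foreskin fibroblasts grown in high-glucose DMEM with 20% Medium 199 and 10% FBS. Exposed to 0.01–100 μM for 72 h, then 0.01 mg/mL resazurin for 2 h, fluorescence at 584 nm; n = 3; one-way ANOVA with Dunnett's test vs control.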

Huh-7 = assay: Cytotoxicity against human Huh-7 cells assessed as reduction in cell viability incubated for 72 hrs by resazurin assay; conditions: Huh-7, 72 h
MDA-MB-231 = assay: Cytotoxicity against human MDA-MB-231 cells assessed as reduction in cell viability incubated for 72 hrs by resazurin assay; conditions: MDA-MB-231, 72 h
[5] = target: Estrogen receptor beta (Homo sapiens) (UniProt Q92731); assay: Binding affinity to human recombinant ERbeta ligand binding domain extracted from saccharomyces cerevisiae coexpressing yellow fluorescent protein assessed as relative binding affinity at 10 uM incubated for 14 to 16 hrs by fluorimetry based fluorescence microscopic analysis; conditions: time 14-16 hrs; outline: as §1
Chain of Estrogen receptor beta (Homo sapiens) (Q92731 whole entry, the tested form may be a part): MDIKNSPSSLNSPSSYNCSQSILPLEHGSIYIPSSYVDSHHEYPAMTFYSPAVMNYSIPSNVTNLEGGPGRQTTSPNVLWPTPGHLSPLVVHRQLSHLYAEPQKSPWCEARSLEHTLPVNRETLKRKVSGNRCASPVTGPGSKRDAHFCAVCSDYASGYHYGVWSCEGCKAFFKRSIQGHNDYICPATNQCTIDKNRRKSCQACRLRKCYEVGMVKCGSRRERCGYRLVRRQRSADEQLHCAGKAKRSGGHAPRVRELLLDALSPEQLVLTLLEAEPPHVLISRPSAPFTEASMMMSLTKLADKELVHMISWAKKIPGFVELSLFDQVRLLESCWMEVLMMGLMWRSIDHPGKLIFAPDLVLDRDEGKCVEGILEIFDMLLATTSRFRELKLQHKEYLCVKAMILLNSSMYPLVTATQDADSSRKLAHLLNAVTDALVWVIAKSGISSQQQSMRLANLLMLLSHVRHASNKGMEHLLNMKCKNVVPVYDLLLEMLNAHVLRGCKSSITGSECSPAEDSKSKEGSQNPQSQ

Row | SMILES | Activity [1] | Activity [2] | inhibition [3] [%] | IC50 (HCT-116) [µM] | IC50 (MCF7) [µM] | Activity [4] | IC50 (Huh-7) [µM] | IC50 (MDA-MB-231) [µM] | Activity [5]
1 | Cn1nc2c(n1)[C@@]1(C)CC[C@@H]3c4ccc(OCc5ccccc5)cc4CC[C@H]3[C@@H]1C2 | inactive | inactive | 0 | – | – | – | – | – | –
2 | CCCCCCCCn1nc2c(n1)[C@@]1(C)CC[C@@H]3c4ccc(OCc5ccccc5)cc4CC[C@H]3[C@@H]1C2 | inactive | inactive | 0 | – | – | – | – | – | –
3 | CCCCn1nc2c(n1)[C@@]1(C)CC[C@H]3[C@@H](CC=C4C[C@@H](O)CC[C@@]43C)[C@@H]1C2 | inactive | inactive | 0 | – | – | – | – | – | –
4 | C[C@]12CC[C@H](O)CC1=CC[C@@H]1[C@@H]2CC[C@]2(C)c3nn(CCN)nc3C[C@@H]12 | inactive | inactive | 2.29 | 22.3 | 22.3 | Toxic | 22.3 | 22.3 | –
5 | CC(=O)O[C@H]1CC[C@@]2(C)C(=CC[C@@H]3[C@@H]2CC[C@]2(C)c4nn(C(C)=O)nc4C[C@@H]32)C1 | inactive | inactive | 8.32 | – | – | – | – | – | Active
6 | CC(C)Cc1ccc(C(C)C(=O)O)cc1 (configuration not stated) | – | – | 43.9 | – | – | – | – | – | –
7 | CCn1nc2c(n1)[C@@]1(C)CC[C@@H]3c4ccc(OCc5ccccc5)cc4CC[C@H]3[C@@H]1C2 | inactive | inactive | 0 | – | – | – | – | – | –
8 | C[C@]12CC[C@H](O)CC1=CC[C@@H]1[C@@H]2CC[C@]2(C)c3nn(Cc4ccccc4)nc3C[C@@H]12 | inactive | inactive | 0 | – | – | – | – | – | –
9 | CCOC(=O)Cn1nc2c(n1)[C@@]1(C)CC[C@H]3[C@@H](CC=C4C[C@@H](O)CC[C@@]43C)[C@@H]1C2 | inactive | inactive | 0 | – | – | – | – | – | –
10 | CCn1nc2c(n1)[C@@]1(C)CC[C@H]3[C@@H](CC=C4C[C@@H](O)CC[C@@]43C)[C@@H]1C2 | inactive | inactive | 2.81 | – | – | – | – | – | –
11 | Cn1nc2c(n1)[C@@]1(C)CC[C@H]3[C@@H](CC=C4C[C@@H](O)CC[C@@]43C)[C@@H]1C2 | inactive | inactive | 0 | – | – | – | – | – | Active
12 | C[C@]12CC[C@@H]3c4ccc(OCc5ccccc5)cc4CC[C@H]3[C@@H]1Cc1nn(Cc3ccccc3)nc12 | inactive | inactive | 0 | – | – | – | – | – | Active
